# Assay results from ChEMBL document CHEMBL2016434, “Exploiting the P-1 pocket of BRCT domains toward a structure guided inhibitor design” (ACS Med Chem Lett, 2011).
# The source made the active and inactive calls. The rule behind the calls is not given here. Non-standard residues stand in square brackets, D forms with d. Residues, ends and D or L forms follow the SMILES beside them. *: point of attachment. Benzoyl(3-Ph) = O=C(c1cccc(-c2ccccc2)c1)*; 2Nal = N[C@@H](Cc1ccc2ccccc2c1)C(=O)O; d2Nal = N[C@H](Cc1ccc2ccccc2c1)C(=O)O; Pentanoyl(5-Ph) = O=C(CCCCc1ccccc1)*; Butanoyl(4-Ph) = O=C(CCCc1ccccc1)*; Hydrocinnamoyl = O=C(CCc1ccccc1)*; pS = N[C@@H](COP(=O)(O)O)C(=O)O; X1 = O=C(C/C=C/c1ccccc1)*
# Key:
# [1] = molecular target: T1, Breast cancer type 1 susceptibility protein (Homo sapiens, UniProt P38398); experiment: Inhibition of BRCT domain of His-tagged BRCA1 after 1 min by competitive fluorescence polarization assay
# Target sequence in this assay (P38398 whole entry, the tested form may be a part): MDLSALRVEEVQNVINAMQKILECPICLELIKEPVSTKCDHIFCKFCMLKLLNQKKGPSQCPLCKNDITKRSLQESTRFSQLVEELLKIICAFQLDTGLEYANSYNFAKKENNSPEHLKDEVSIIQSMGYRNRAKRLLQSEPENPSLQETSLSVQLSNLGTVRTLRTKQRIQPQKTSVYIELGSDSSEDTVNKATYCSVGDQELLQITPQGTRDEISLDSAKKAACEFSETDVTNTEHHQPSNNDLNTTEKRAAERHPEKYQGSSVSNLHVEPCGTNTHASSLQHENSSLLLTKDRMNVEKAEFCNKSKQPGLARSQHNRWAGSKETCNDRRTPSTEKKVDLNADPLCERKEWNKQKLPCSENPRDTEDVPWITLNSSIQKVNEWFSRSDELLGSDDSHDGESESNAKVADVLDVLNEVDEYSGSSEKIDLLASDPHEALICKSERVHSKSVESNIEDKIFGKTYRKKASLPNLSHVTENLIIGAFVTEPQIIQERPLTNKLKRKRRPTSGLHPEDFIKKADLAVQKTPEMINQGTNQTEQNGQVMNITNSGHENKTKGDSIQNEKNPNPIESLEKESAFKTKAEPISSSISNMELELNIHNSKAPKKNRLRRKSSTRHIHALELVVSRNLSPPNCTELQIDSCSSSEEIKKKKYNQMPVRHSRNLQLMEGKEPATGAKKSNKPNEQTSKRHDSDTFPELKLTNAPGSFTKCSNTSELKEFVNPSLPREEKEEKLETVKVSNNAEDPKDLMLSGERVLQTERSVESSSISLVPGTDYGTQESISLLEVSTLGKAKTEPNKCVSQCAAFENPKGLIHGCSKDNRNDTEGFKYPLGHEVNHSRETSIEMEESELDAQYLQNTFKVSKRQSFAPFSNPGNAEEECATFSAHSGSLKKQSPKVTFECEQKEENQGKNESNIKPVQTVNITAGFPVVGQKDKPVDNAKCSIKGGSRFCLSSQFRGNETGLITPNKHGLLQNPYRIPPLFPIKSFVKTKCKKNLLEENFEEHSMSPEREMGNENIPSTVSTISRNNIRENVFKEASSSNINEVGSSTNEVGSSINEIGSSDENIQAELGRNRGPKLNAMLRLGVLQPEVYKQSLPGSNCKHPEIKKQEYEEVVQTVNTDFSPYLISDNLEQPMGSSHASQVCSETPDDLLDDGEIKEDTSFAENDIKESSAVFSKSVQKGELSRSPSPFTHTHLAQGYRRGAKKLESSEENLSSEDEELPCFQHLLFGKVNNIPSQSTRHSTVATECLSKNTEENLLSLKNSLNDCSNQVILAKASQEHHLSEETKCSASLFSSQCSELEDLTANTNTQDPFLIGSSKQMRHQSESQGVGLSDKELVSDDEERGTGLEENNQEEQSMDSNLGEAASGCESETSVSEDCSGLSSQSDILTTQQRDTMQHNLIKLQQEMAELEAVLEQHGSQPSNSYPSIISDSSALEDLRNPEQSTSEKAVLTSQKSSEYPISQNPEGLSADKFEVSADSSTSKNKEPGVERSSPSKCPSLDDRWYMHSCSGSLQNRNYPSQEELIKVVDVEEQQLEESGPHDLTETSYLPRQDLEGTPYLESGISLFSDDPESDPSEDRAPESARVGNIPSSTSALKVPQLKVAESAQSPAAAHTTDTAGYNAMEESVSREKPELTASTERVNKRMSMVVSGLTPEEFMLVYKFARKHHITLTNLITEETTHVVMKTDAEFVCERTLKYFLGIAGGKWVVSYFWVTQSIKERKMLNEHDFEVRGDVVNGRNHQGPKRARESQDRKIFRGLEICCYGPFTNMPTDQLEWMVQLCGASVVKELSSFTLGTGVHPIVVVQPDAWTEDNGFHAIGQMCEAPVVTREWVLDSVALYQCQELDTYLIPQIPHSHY
# [2] = molecular target: T1, Breast cancer type 1 susceptibility protein; experiment: Displacement of phospho-BACH1 protein from BRCT domain of BRCA1 at 0.5 to 5000 uM by PAGE analysis
# Procedure, shortened: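 Phospho-BACH1 peptide immobilized on streptavidin–agarose beads was incubated with BRCT-BRCA1 together with the competing peptide mimics. Beads were then isolated and the bound protein resolved by polyacrylamide gel electrophoresis, followed by phosphor-screen exposure. Relative band intensities were quantified, and pulldown IC50 values were obtained by curve fitting.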
# Target sequence in this assay (P38398 whole entry, looked up, the tested form may be a part): as the sequence (P38398 whole entry, the tested form may be a part) above
Ki [1],Activity [2],SMILES
540 nM,–,CC(=O)N[C@@H](Cc1ccc2ccccc2c1)C(=O)N[C@@H](COP(=O)(O)O)C(=O)N1CCC[C@H]1C(=O)N[C@H](C(=O)N[C@@H](Cc1ccccc1)C(N)=O)C(C)C (Ac-[2Nal][pS]PVF-NH2)
130 nM,–,CC(=O)N[C@@H](Cc1ccc2ccccc2c1)C(=O)N[C@@H](COP(=O)(O)O)C(=O)N1CCC[C@H]1C(=O)N[C@H](C(=O)N[C@@H](Cc1ccccc1)C(=O)O)C(C)C (Ac-[2Nal][pS]PVF-OH)
40 nM,Active,CC(C)[C@H](NC(=O)[C@@H]1CCCN1C(=O)[C@H](COP(=O)(O)O)NC(=O)C/C=C/c1ccccc1)C(=O)N[C@@H](Cc1ccccc1)C(=O)O (X1-[pS]PVF-OH)
80 nM,Active,CC(C)[C@H](NC(=O)[C@@H]1CCCN1C(=O)[C@H](COP(=O)(O)O)NC(=O)c1cccc(-c2ccccc2)c1)C(=O)N[C@@H](Cc1ccccc1)C(=O)O ({Benzoyl(3-Ph)}-[pS]PVF-OH)

# Second part, the molecule before the results:
SMILES,Ki [1],Activity [2]
CC(=O)N[C@@H](Cc1ccc2ccccc2c1)C(=O)N[C@@H](COP(=O)(O)O)C(=O)N1CCC[C@H]1C(=O)N[C@H](C(=O)N[C@@H](Cc1ccccc1)C(N)=O)[C@@H](C)O (Ac-[2Nal][pS]PTF-NH2),1240 nM,–
CC(=O)N[C@H](Cc1ccc2ccccc2c1)C(=O)N[C@@H](COP(=O)(O)O)C(=O)N1CCC[C@H]1C(=O)N[C@H](C(=O)N[C@@H](Cc1ccccc1)C(N)=O)[C@@H](C)O (Ac-[d2Nal][pS]PTF-NH2),19400 nM,–
CC(C)[C@H](NC(=O)[C@@H]1CCCN1C(=O)[C@H](COP(=O)(O)O)NC(=O)CCc1ccccc1)C(=O)N[C@@H](Cc1ccccc1)C(=O)O (Hydrocinnamoyl-[pS]PVF-OH),100 nM,–
CC(C)[C@H](NC(=O)[C@@H]1CCCN1C(=O)[C@H](COP(=O)(O)O)NC(=O)CCCc1ccccc1)C(=O)N[C@@H](Cc1ccccc1)C(=O)O ({Butanoyl(4-Ph)}-[pS]PVF-OH),500 nM,–
CC(C)[C@H](NC(=O)[C@@H]1CCCN1C(=O)[C@H](COP(=O)(O)O)NC(=O)CCCCc1ccccc1)C(=O)N[C@@H](Cc1ccccc1)C(=O)O ({Pentanoyl(5-Ph)}-[pS]PVF-OH),12000 nM,–
